# Screening results deposited in PubChem by The Scripps Research Institute Molecular Screening Center.
# Only some compounds are listed: those with a hit (about 1.8% of all), similar ones and a draw of the others.
# DDE Tn7 FP inh = inhibitors of Tn7 peptide binding to human fibrin DD(E); P02675; FP displacement of FITC-Tn7 peptide from fibrin DD(E); 0% = median of compound wells per plate; inhibition, % at 8.3 µM; hit rate 0.13% among 370,000; AID 720508;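 active = inhibition above the mean of compounds falling within the control limits plus 3 SD of them, cut at about 14% in these data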;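 also: 0% = plate median of compound wells and 100% = 10 µM Aha-Tn7 peptide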
#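 Assay system: Human fibrin DD(E) protein | Medium: Tris buffer with calcium and detergent, pH 7.8 | Reagent: 0.1 µM fluorescent Tn7 | Compound dosing: Single point at 8.3 µM | Times: 10 min preincubation, 3 h with tracer, room temperature | Detection: Fluorescence polarization of the labelled Tn7 tracer | Controls: Aha-Tn7 high control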
# mABHD4 FP = inhibitors of mouse ABHD4. Q8VD66. purified mABHD4, FP-Rh probe fluorescence polarization. inhibition, % at 8.92 µM. hit rate 0.54% among 370,000;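 active = inhibition exceeding the mean over every tested compound plus 3 SD, cut at about 30% in these data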;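 also: 0% = plate median of compound wells and 100% = S159A mutant with DMSO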
#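 System: mouse ABHD4 enzyme, wild type / Medium: HEPES pH 7.0, NaCl, Pluronic buffer / Reagent: FP-Rh activity-based fluorescent probe / Control set: S159A mutant high control, sample median low control / Detection: fluorescence polarization with parallel and perpendicular emission, 525/598 nm / Schedule: 45 min + 60 min at 25 °C / Compound dosing: 8.92 µM, single dose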
# Tn6 DDE FP = DD(E)-Tn6 binding inhibition, primary FP screen; P02675; Fibrin DD(E) TRITC-Tn6 fluorescence polarization displacement; inhibition, % at 8.3 µM; hit rate 0.21% among 370,000;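 active = inhibition above a per-campaign cutoff: mean of compounds within control limits plus 3 SD, cut at about 15% in these data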;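 also: 0% = median of all compound wells on the plate and 100% = blocking peptide control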
# TCR-CD3 inh = inhibitors of human TCR-CD3 interaction | hit rate 0.37% among 360,000 | TAMRA-labeled TCR probe fluorescence, biochemical | AID 651800 | inhibition, % at 9.4 µM;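 also: recombinant mutant TCR 2C K166C tagged with TAMRA read by polarization; 0% = receptor in buffer alone and 100% = receptor with positive control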
# HTRA1 inh = blocks human HTRA1 serine peptidase; Q92743; recombinant HTRA1, FP-rhodamine activity-based probe, fluorescence polarization; inhibition, % at 5.96 µM; hit rate 0.5% among 340,000; AID 504803; in the data active = inhibition above about 36%;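 also: 0% = enzyme with DMSO and 100% = wells lacking enzyme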
# SIAE primary = human SIAE inhibition, primary screen; inhibition, % at 9.66 µM; SIAE FP-Rh probe binding, fluorescence polarization; AID 1053197; hit rate 0.69% among 370,000;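 active = inhibition above a cutoff: mean of compounds within the control limits plus 3 SD of those, cut at about 17% in these data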;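 also: 0% = plate median of compound wells and 100% = probe without SIAE protein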
# Target sequence (Q9HAT2 whole entry, looked up): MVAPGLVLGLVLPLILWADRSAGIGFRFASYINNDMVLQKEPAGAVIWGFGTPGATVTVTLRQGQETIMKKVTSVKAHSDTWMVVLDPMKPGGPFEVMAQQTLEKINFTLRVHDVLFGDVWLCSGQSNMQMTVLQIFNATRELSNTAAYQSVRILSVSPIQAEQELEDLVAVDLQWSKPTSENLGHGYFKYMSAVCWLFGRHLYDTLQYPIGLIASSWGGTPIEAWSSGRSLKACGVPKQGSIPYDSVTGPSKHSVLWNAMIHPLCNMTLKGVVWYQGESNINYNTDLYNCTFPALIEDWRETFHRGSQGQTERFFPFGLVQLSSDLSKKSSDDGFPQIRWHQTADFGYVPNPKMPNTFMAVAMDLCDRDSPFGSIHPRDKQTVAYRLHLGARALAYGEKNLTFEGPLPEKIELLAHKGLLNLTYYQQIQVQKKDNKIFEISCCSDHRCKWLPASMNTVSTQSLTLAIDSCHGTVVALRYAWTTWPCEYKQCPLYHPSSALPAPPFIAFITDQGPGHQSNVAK
# HTRA1 conf = HTRA1 (human) inhibition, confirmation; recombinant HTRA1, FP-rhodamine activity-based probe, fluorescence polarization; hit rate 66% among 1,600; shares compounds with HTRA1 inh; inhibition, % at 5.96 µM;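 active = mean inhibition over three repeats above a set limit taken from the earlier primary screen, cut at about 37% in these data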;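 also: 0% = HTRA1 with DMSO and 100% = wells lacking HTRA1; inhibitors block probe binding so polarization drops and inhibition rises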
# BSA probe FL = BSA probe counter-screen for TCR-CD3 inhibitors. shares compounds with TCR-CD3 inh. TAMRA-labeled BSA probe fluorescence counterscreen. inhibition, % at 9.4 µM. hit rate 10% among 1,200; in the data active = inhibition above about 23%;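 also: 0% = buffer low control and 100% = reference high control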
# TCR-CD3 conf = confirmation of human TCR-CD3 interaction inhibitors | hit rate 48% among 1,200 | shares compounds with TCR-CD3 inh | TAMRA-labeled TCR probe fluorescence binding assay | inhibition, % at 9.4 µM
# Tn7 DDE conf = confirmation of inhibitors of Tn7 binding to human fibrin DD(E) | inhibition, % at 8.3 µM | FP displacement of TRITC-Tn7 peptide from DD(E); 0% set at plate's compound-well median | shares compounds with DDE Tn7 FP inh | hit rate 5% among 460;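 active = inhibition above the campaign cutoff, the mean of compounds within control limits plus 3 SD, cut at about 14% in these data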;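 also: 100% = median FP of high control wells holding Aha-Tn7 inhibitor peptide; displacers lower polarization since freed probe rises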
# DDE Tn7 FP ctr = DD(E)-Tn7 binding inhibition, counter-screen. shares compounds with DDE Tn7 FP inh. fibrin DD(E), TRITC-Tn7 probe displacement, fluorescence polarization. inhibition, % at 8.3 µM. hit rate 3% among 460. AID 720633;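 active = inhibition above the cutoff, the mean of compounds lying between the control bounds plus 3 SD of those compounds, cut at about 17% in these data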;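 also: 0% = median of compound sample wells and 100% = excess unlabeled Aha-Tn7 peptide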
# Tn6 DDE ctr = counter-screen hit for Tn6 peptide-fibrin DD(E) binding disruption | shares compounds with Tn6 DDE FP | TRITC-Tn6 fluorescence polarization displacement; 0% = median of compound wells, not DMSO | inhibition, % at 8.3 µM | hit rate 2% among 680 | AID 720621;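 active = inhibition above the mean of test compounds lying between the control limits plus 3 SD of those, cut at about 14% in these data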;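 also: 0% = median of compound wells and 100% = wells with Aha-Tn7 blocking peptide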
# DDE Tn6 confirm = DD(E)-Tn6 binding inhibition, FP confirmation. shares compounds with Tn6 DDE FP. FP displacement of TRITC-Tn6 peptide from DD(E); 0% = per-plate median of test wells. inhibition, % at 8.3 µM. hit rate 10% among 680. AID 720631;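 active = inhibition above the mean of compounds lying within the control limits plus 3 SD, cut at about 16% in these data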;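 also: 100% = high control wells holding a competing inhibitor peptide at 10 µM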
# ABHD4 confirm = confirmation of mouse ABHD4 inhibitors; shares compounds with mABHD4 FP; purified mABHD4, FP-Rh probe fluorescence polarization; inhibition, % at 8.92 µM; hit rate 55% among 1,800; AID 720658;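 active = mean inhibition across replicates above the hit cutoff set in the primary screen, cut at about 30% in these data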;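 also: 0% = wild-type ABHD4 with DMSO and 100% = catalytically dead S159A mutant with DMSO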
# SIAE inh conf = confirmation of human SIAE inhibitors; hit rate 13% among 2,300; inhibition, % at 9.66 µM; shares compounds with SIAE primary; SIAE FP-Rh activity-based probe, fluorescence polarization;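 active = mean inhibition of the replicates above the hit cutoff set in the primary screen, cut at about 17% in these data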;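 also: 0% = SIAE with DMSO and probe and 100% = probe without SIAE; inhibitors lower polarization as more probe stays unbound to SIAE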
# Starred values were filed as active, the others as inactive; · = no result given; + = active, no number. Rule as the data show it, unless noted: active = inhibition above about 19%; inactive = the rest.
SMILES,DDE Tn7 FP inh,mABHD4 FP,Tn6 DDE FP,TCR-CD3 inh,HTRA1 inh,SIAE primary,BSA probe FL,TCR-CD3 conf,others
Cc1c(P(=S)(c2ccccc2)c2ccccc2)c2ccccc2n1C,0,1,3,·,·,-1,·,·,
COC(=O)C1=C(c2ccc(OC(F)(F)F)cc2)C[C@@H]2CC[C@H]1N2C(=O)NCc1ccco1,-1,12,-1,-3,·,7,·,·,
CNc1ccc2nc3ccccc3[n+](C)c2c1,-1,119*,+,+,115*,108*,+,184*,HTRA1 conf=101*;Tn6 DDE ctr=-8;DDE Tn6 confirm=94*;ABHD4 confirm=101*;SIAE inh conf=113*
C[N+]1=C(N)NC2=C3CCCCC3ONC2C1 (configuration not stated),2,5,6,·,·,10,·,·,
CC(NC(=O)OCc1ccccc1)[P+](=O)O (configuration not stated),-9,4,0,·,·,5,·,·,
COc1cc2c(cc1O)CC1c3c(cc(O)c(OC)c3-2)CCN1C (configuration not stated),-4,24,-8,22*,8,11,-1,7,
NC(=O)c1ccc(N=Cc2c(O)n(Cc3ccco3)c(=O)[nH]c2=O)cc1,-6,-4,7,21*,-3,-2,13,26*,
COC(=O)CC1(CC(=O)OC)C(=O)NC(=O)NC1=O,-1,0,18*,10,2,1,·,·,Tn6 DDE ctr=-5;DDE Tn6 confirm=-13
Cc1cccc(C(C)c2cnc[nH]2)c1C (configuration not stated),6,-2,-6,·,·,0,·,·,
O=c1[nH]c2ccccc2n1C1CCN(C(c2cccc3ccccc23)c2nnnn2-c2ccc3c(c2)OCCO3)CC1 (configuration not stated),-6,-21,-3,0,·,-15,·,·,
Cc1ccccc1-n1c(O)c(/C=N/NC(=O)c2ccccc2O)c(=O)[nH]c1=S,-2,7,-4,-22,1,-31,·,·,
Cc1ccc(OC(=O)N(C)C[C@H]2OCc3cnnn3CCCC(=O)N([C@@H](C)CO)C[C@@H]2C)cc1,0,1,0,4,·,6,·,·,
CCN(CC)c1ccc(N=Cc2c(O)n(-c3cc(OC)ccc3OC)c(=O)[nH]c2=O)cc1,-5,65*,0,9,46*,25*,·,·,HTRA1 conf=14;ABHD4 confirm=4;SIAE inh conf=5
Cc1cc(OC(=O)c2cccs2)c2c3c(c(=O)oc2c1)CCCC3,-8,-9,-4,-8,-4,1,·,·,
C/C(=N\NC(=O)c1ccccc1O)c1c(O)n(Cc2ccccc2)c(=O)[nH]c1=O,4,25,2,34*,23,4,-15,37*,
COc1ccc([C@@H]2C[C@H]3[C@@H](CN2)CON3C)cc1,-3,1,-9,·,·,-2,·,·,
C=C1C(=O)C(C)=C2C(=O)N3Cc4[nH]c5ccccc5c4CC3(C(=O)OC)C12 (configuration not stated),1,-6,8,·,·,-11,·,·,
Fc1ccc2nc(-c3ccc(CN4CCC(n5nnc6ccccc65)CC4)cc3)c(-c3ccccc3)nc2c1,5,-13,-9,-12,·,-9,·,·,
Oc1ccc(C[C@H]2NCCc3cc(O)c(O)cc32)cc1O,4,15,0,113*,28,16,-5,19*,
CC(=O)Nc1ccc(C=C2C(=O)NC(=O)NC2=O)cc1,6,9,7,51*,-1,-1,-3,-4,
C[n+]1c2ccccc2nc2ccc(NCCO)cc21,-1,97*,+,196*,86*,60*,177*,139*,HTRA1 conf=86*;Tn6 DDE ctr=1;DDE Tn6 confirm=122*;ABHD4 confirm=63*;SIAE inh conf=68*
CN(C)C1C(=O)C(C(N)=O)=C(O)C2(O)C(=O)C3=C(O)c4c(O)cccc4C(C)(O)C3C(O)C12 (configuration not stated),-5,67*,-15,25*,56*,12,-1,7,HTRA1 conf=8;ABHD4 confirm=18
C/C(=N\Nc1ccccc1)c1c(O)n(Cc2ccccc2)c(=O)[nH]c1=O,5,-7,2,13,-8,0,·,·,
COc1cc2c(cc1OC)-c1c(OC)c(OC)cc3c1[C@H](C2)N(C)CC3,-4,17,-1,-3,15,10,·,·,
C/C(=N\NC(=O)c1ccncc1)c1c(O)n(Cc2ccccc2)c(=O)[nH]c1=O,-8,8,0,19*,5,0,-7,11,
SMILES,DDE Tn7 FP inh,mABHD4 FP,Tn6 DDE FP,TCR-CD3 inh,HTRA1 inh,SIAE primary,BSA probe FL,TCR-CD3 conf,others
O=C(N/N=C/c1c(O)n(Cc2ccccc2)c(=O)[nH]c1=O)c1ccncc1,-3,24,-1,26*,·,4,-11,9,
O=C(N/N=C/c1c(O)n(-c2ccccc2)c(=S)[nH]c1=O)c1ccccc1,3,3,0,27*,·,-11,-11,7,
c1ccc(-c2nc3ccccc3nc2-c2ccc(CN3CCC(n4nnc5ccccc54)CC3)cc2)cc1,-2,-14,0,2,·,-11,·,·,
COC(=O)C(O)(c1ccc(N=Cc2ccccc2O)c(C)c1)C(F)(F)F (configuration not stated),16*,-1,4,3,4,1,·,·,Tn7 DDE conf=-1;DDE Tn7 FP ctr=-3
NC(N)=N/N=C/c1ccc(N(c2ccccc2)c2ccccc2)cc1,-4,42*,-10,-4,46*,22*,·,·,HTRA1 conf=60*;ABHD4 confirm=71*;SIAE inh conf=36*
COP(=O)(OC)C(C)NC(=O)OCc1ccccc1 (configuration not stated),-1,11,1,·,·,-4,·,·,
